RBBP9 inhibitor: blocks human serine hydrolase RBBP9; 220,000 tested, 0.2% active; AID 1515; O75884; inhibition, % at 7.94 µM; recombinant RBBP9, FP-Rh probe fluorescence polarization;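 active = inhibition above the campaign mean of all tested compounds plus 3 SD, cut at about 14% in these data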;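 also: plate controls were DMSO wells with RBBP9 for no effect and wells lacking RBBP9 protein for full effect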
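Measured by – fluorescence polarization · Test system – RBBP9 protein · Input – 2.5 µM RBBP9 dispensing solution, before mixing · Measure – percent inhibition from mP, scaled between DMSO and no-protein wells · Benchmarks – DMSO-treated enzyme wells and wells lacking RBBP9 · Times – preincubation 30 min plus labeling 45 min at 25 °C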
LEDGF integ inh: blocks HIV-1 LEDGF/p75-dependent DNA integration. TR-FRET IN-LEDGF/p75 DNA integration, Eu/Cy5. inhibition, % at 3.7 µM. 370,000 tested, 0.64% active;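 active = inhibition above the screen-wide mean plus 3 SD, cut at about 13% in these data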;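 also: signal is the Cy5 over europium emission ratio at 671 and 618 nm; 0% = plate median of compound wells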
PRMT1 FP inh: blocks human protein arginine methyltransferase 1. Q99873. recombinant PRMT1, activity-based probe fluorescence polarization. inhibition, % at 2.79 µM. 370,000 tested, 1.3% active. AID 652257;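 active = inhibition above about 21% made by adding two undisclosed values, limit read from the data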
Target sequence (Q99873 whole entry, looked up): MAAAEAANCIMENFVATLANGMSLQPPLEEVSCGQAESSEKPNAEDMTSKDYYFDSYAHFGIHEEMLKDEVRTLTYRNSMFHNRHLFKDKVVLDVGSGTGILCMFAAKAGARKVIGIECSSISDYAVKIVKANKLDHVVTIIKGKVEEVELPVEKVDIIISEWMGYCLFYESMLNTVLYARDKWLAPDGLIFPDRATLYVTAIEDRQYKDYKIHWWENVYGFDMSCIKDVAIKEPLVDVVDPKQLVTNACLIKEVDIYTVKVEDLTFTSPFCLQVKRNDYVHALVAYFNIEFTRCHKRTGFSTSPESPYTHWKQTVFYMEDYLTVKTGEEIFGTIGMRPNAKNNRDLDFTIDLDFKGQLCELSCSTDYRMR
MBD2 DNA inh: inhibitors of human MBD2 binding to methylated oligonucleotide. Q9UBB5. TR-FRET. inhibition, % at 4.4 µM. 370,000 tested, 0.31% active. AID 686964; in the data active = inhibition above about 13%
UHRF1 binding: blocks human UHRF1 binding to methylated DNA. Q96T88. AID 687016. UHRF1 binding to methylated oligo, TR-FRET. 370,000 tested, 0.75% active. inhibition, % at 4.4 µM; in the data active = inhibition above about 21%;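 also: UHRF1 SRA domain binding a hemimethylated CpG hairpin DNA probe; 0% = median of test compound wells and 100% = reference inhibitor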
ABHD5-PLIN5 inh: blocks binding of human ABHD5 to perilipin-5 | Split G. princeps luciferase complementation, luminescence, 4 h | 360,000 tested, 0.78% active | inhibition, % at 4 µM;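 active = inhibition above the mean inhibition across every tested compound plus 3 SD, cut at about 22% in these data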;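 also: 0% = DMSO only wells and the 100% control is not disclosed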
ABHD5 PLIN5 conf: ABHD5-PLIN5 interaction inhibition, confirmed; shares compounds with ABHD5-PLIN5 inh; biochemical ABHD5-PLIN5 interaction, luminescence; inhibition, % at 4 µM; 2,200 tested, 67% active; in the data active = inhibition above about 23%;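 also: 0% = DMSO vehicle wells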
HNF4 split-luc: counter-screen for ABHD5-PLIN5 inhibitors: HNF4 split-luciferase; inhibition, % at 4 µM; shares compounds with ABHD5-PLIN5 inh; AID 651674; 2,200 tested, 77% active; HNF4 dimerization, luminescence, biochemical;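 active = mean inhibition across replicate wells exceeding the computed hit threshold, cut at about 13% in these data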;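 also: light from luciferase halves that rejoin when HNF4 fusion proteins dimerize; 0% = DMSO only wells and the 100% control is not given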
Starred values were filed as active, the others as inactive; / = not tested or not shown. Rows were chosen to be rich in hits. Some 3.1% of all compounds tested hit in one or more screens of this group.

SMILES	RBBP9 inhibitor	LEDGF integ inh	PRMT1 FP inh	MBD2 DNA inh	UHRF1 binding	ABHD5-PLIN5 inh	ABHD5 PLIN5 conf	HNF4 split-luc
COc1ccc(CC2CCN(c3ncnc4sccc34)CC2)cc1	/	-3	2	0	-3	/	/	/
CC(C)OC(=O)CN1C(=O)S/C(=C/c2ccc(N3CCCCC3)o2)C1=O	-8	3	16	1	0	34*	61*	102*
CC[C@@H](CCC(=O)N(c1ccccc1)c1ccccc1)c1ccc(C)cc1	/	-3	-3	1	1	/	/	/
COc1cc(C(=O)/C=C/c2cccnc2)c([N+](=O)[O-])cc1OC	/	-1	4	2	-2	47*	74*	72*
COC(=O)[C@]12C[C@H](CC(=O)NCCCN3CCCC3=O)C(=O)N(Cc3ccc(Cl)cc3Cl)C1=C[C@H](C(C)C)O[C@@H]2C1CC1	/	-5	2	8	-2	/	/	/
O=C(CSc1ccc(-c2ccccn2)nn1)Nc1ccc(F)cc1F	/	0	0	4	1	1	/	/
Cc1cccc(C=CC(=O)c2ccccc2)c1	/	3	2	8	0	27*	57*	44*
O=C(CN1C(=O)/C(=C\c2cccc(Br)c2)Oc2ccccc21)NCCCN1CCOCC1	/	4	-2	2	-5	29*	17	5
COc1ccc(/C=N/c2c(-c3ccc(OC)cc3)nc3n2CCS3)cc1	-2	4	9	2	3	-24	/	/
CC[C@@H](C)[C@@H]1CN([C@@H](C)CN2CCC[C@H]2CN2C(N)=NC[C@@H]2Cc2ccccc2)C(=N)N1CCc1ccc(Cl)c(Cl)c1	/	/	/	/	/	34*	17	5
CN(C)CCNC(=O)/C(=C/c1ccc(-c2ccc(Cl)cc2Cl)o1)NC(=O)c1ccccc1	-10	-1	-4	1	2	35*	7	12
CC(=O)Nc1sc2c(c1C#N)CCC2	-5	-1	-1	-6	-1	-1	/	/
O=C(CNS(=O)(=O)c1ccccc1)N1CCN(c2ccccc2)CC1	-10	-3	4	1	3	5	/	/
CCc1ccccc1NC(=O)CN(C)Cc1c(O)ccc2ccccc12	/	-4	23*	-1	-1	24*	46*	88*
CC(O)/C=C/c1ccc2ccccc2n1 (configuration not stated)	-11	-1	2	1	-1	24*	23*	26*
Nc1nc(Sc2c([N+](=O)[O-])cc(C(F)(F)F)cc2[N+](=O)[O-])n[nH]1	0	0	15	-2	2	58*	79*	98*
CS(=O)(=O)c1ncc(Cl)c(C(=O)Nc2ccc(OC(F)F)cc2)n1	/	/	/	/	/	75*	89*	103*
O=C1C(F)=CC(COC(c2ccccc2)(c2ccccc2)c2ccccc2)OC1n1cc(F)c(=O)[nH]c1=O (configuration not stated)	/	9	15	3	1	42*	101*	97*
O=C(NN=Cc1ccccc1O)C(=O)Nc1ccc(F)cc1	/	-2	-2	-1	1	/	/	/
CN(C)CCOCCOc1ccc(Cl)cc1C(C)(C)C	10	3	-1	3	3	23*	10	1
Clc1ccc(-n2cc(-c3ccc(Br)cc3)[n+]3c2CCCCC3)cc1	4	-2	-5	-5	-2	8	/	/
COc1ccc(Br)cc1C(=O)Nc1ccccc1N1CCN(C(=O)c2ccccc2)CC1	-9	0	-1	1	0	19	/	/
N#C/C(=C/c1ccc(N2CCOCC2)o1)c1ccc(Cl)cc1	-3	-2	16	-2	-2	60*	52*	106*
COc1ccc(C2C(C#N)=C(N)Oc3cc(C)n(Cc4ccco4)c(=O)c32)cc1 (configuration not stated)	3	-1	10	-3	-3	32*	66*	68*
COc1ccc(OCc2cn(CC(=O)c3ccc(O)cc3)nn2)cc1	/	6	5	12	22*	24*	60*	30*

Screening data as filed in PubChem.
